According to publication PMC3966479 (Science (New York, N.Y.), 2013):

What was measured:
THP1 macrophages = test: In vitro phagocytosis of opsonized nanobeads by THP1 macrophages; format: cell-based, human; conditions: THP1, DMSO solvent
In short: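 Fluorescent 100-nm streptavidin-coated polystyrene beads, opsonized with antistreptavidin antibody, with or without attached hCD47, given to THP1 cells in vitro. Phagocytosis scored at 45 min. Cultures fixed without permeabilization, and non-ingested beads immunostained with a secondary antibody against the antistreptavidin opsonin. Data as means ± SEM.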

macrophages / phagocytes = test: Circulation of nanobeads in NSG mice; format: in vivo, mouse (NSG); conditions: opsonized nanobeads, i.v.
[1] = Organ localization of nanobeads by whole-body NIRF imaging; format: in vivo, mouse (NSG); conditions: NIRF beads

With `O=S(=O)(O)c1ccc2cc(N=Nc3cc(S(=O)(=O)O)c4cccnc4c3O)ccc2c1` [NSC-87877] as the molecule, how does the “reversal of hCD47 inhibition of uptake” value (THP1 macrophages; SHP1 inhibition, hCD47 beads) read?
The value was “blocks the inhibition of uptake by hCD47”.

Which “inhibition of uptake by 50 µM compound” value (THP1 macrophages; 50 µM, inhibition of myosin-IIA) does the source give for `Cc1ccc2c(c1)C(=O)C1(O)CCN(c3ccccc3)C1=N2` (stereo not shown) [blebbistatin] here?
Its value is “inhibited”.

B1: mCD47: recombinant mouse CD47 (protein, UniProt Q61735 19-303, looked up)
Leukocyte surface antigen CD47: QLLFSNVNSIEFTSCNETVVIPCIVRNVEAQSTEEMFVKWKLNKSYIFIYDGNKNSTTTDQNFTSAKISVSDLINGIASLKMDKRDAMVGNYTCEVTELSREGKTVIELKNRTVSWFSPNEKILIVIFPILAILLFWGKFGILTLKYKSSHTNKRIILLLVAGLVLTVIVVVGAILLIPGEKPVKNASGLGLIVISTGILILLQYNVFMTAFGMTSFTIAILITQVLGYVLALVGLCLCIMACEPVHGPLLISGLGIIALAELLGLVYMKFVASNQRTIQPPRNR
With B1 as the molecule, how does the “effect on circulation / clearance of nanobeads” value (macrophages / phagocytes) read?
Its value is “enhanced persistence in circulation”.

What about the “splenic / organ localization of nanobeads” value [1] of the same molecule?
The value was “moderate but suppressed splenic localization”.
